miR-122 sensor – miR-122 Renilla sensor signal increase in Huh7, primary screen, miR-122 inhibitor project, cell-based, single point, plate reader. Huh7 miR-122 Renilla luciferase sensor, 48 h; neutral wells = 0, positive control = 100. activation (reporter increase), % at 12.5 µM. 340,000 compounds, 0.3% hits;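 active = mean replicate activation score at least 90 and every replicate individually at or above 90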;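 also: higher luciferase means less miR-122 activity so hits act as miR-122 inhibitors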
SR-BI HDL uptake – inhibitors of SR-BI mediated HDL lipid uptake, primary screen, ldlA[mSR-BI] cells, fluorescence, single point. 320,000 compounds, 0.96% hits. inhibition, % at 12.5 µM. Scavenger receptor class B member 1 (Mus musculus), Q61009. ldlA[mSR-BI] CHO cells, DiI-HDL uptake fluorescence, 3 h;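 active = mean replicate inhibition of at least 70% and a set share of replicates each scoring 70 or more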;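 also: 0% = median of neutral control wells and 100% = median of positive control wells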
Target sequence (Q61009 whole entry, looked up): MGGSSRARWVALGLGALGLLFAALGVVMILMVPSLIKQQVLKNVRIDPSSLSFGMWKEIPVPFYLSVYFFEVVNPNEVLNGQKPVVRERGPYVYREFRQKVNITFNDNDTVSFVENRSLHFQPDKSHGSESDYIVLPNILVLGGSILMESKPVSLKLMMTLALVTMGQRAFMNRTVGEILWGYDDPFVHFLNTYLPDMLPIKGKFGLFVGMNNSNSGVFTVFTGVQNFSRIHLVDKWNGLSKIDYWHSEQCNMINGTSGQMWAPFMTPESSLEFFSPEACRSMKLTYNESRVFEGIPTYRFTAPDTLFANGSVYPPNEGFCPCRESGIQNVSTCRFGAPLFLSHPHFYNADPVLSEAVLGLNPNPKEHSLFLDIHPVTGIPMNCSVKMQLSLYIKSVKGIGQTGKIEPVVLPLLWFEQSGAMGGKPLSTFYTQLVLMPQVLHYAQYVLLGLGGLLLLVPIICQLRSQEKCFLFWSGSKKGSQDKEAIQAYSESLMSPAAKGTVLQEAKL
SR-BI DiI-HDL act – activators of SR-BI mediated DiI-HDL uptake, primary screen, ldlA[mSR-BI] CHO cells, DiI fluorescence; 320,000 compounds, 0.096% hits; 3 h; 100 = double the neutral-control signal; activation, % at 12.5 µM;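 active = mean replicate activation of at least 60% and every replicate at or above 60%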;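 also: 0% = median plate neutral-control signal and 100% = twice that signal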
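Material: SR-BI-overexpressing, LDLR-lacking CHO cells | Dosing: Single compound concentration, delivered by pin transfer | Probe or stimulus: Labelled HDL, 10 µg/mL | Signal: Bottom-read cell fluorescence after medium removal, ex 550/em 595 nm | Schedule: 3 h, 37 °C | Evaluation: HDL uptake via cellular fluorescence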
CAL PDZ FP-1 – CAL PDZ peptide-binding inhibitors, primary screen, biochemical, fluorescence polarization, Cer-tagged CAL PDZ, HTS. AID 504414, 2011. 330,000 compounds, 0.02% hits. purified CAL PDZ, TMR-peptide fluorescence polarization, 1 h. inhibition, % at 20 µM;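 active = highest replicate inhibition of at least 40%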;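 also: plate controls were DMSO neutral control wells for no effect and unlabeled competitor peptide control wells for full effect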
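Material: tagged CAL PDZ protein CerCALP, purified; buffer or medium: sodium phosphate/NaCl buffer pH 7.4 with TCEP, IgG, Thesit; also added: fluorescent TMR peptide probe; schedule: 1 h incubation at room temperature before polarization reading; technique: fluorescence polarization from S- and P-plane intensities, G-factor corrected; control set: unlabelled peptide and DMSO controls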
CAL PDZ FP-2 – untagged CAL PDZ binding inhibitors, primary screen, biochemical, fluorescence polarization, HTS | Golgi-associated PDZ and coiled-coil motif-containing protein (Homo sapiens), Q9HD26 | purified CAL PDZ, TMR-peptide fluorescence polarization, 1 h | inhibition, % at 24.9 µM | 300,000 compounds, 0.92% hits;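 active = mean inhibition of at least 30% with at least half of replicates also reaching 30%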;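 also: 0% = DMSO neutral control and 100% = excess unlabeled competitor peptide PRC23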
ARNT-TACC3 inh – disruptors of ARNT/TACC3 protein interaction, primary screen, biochemical, AlphaScreen, single concentration | AlphaScreen His-ARNT PAS-B/GST-TACC3 binding, luminescence; TACC3 fragment carries E629A point mutation | inhibition, % at 9.99 µM | 390,000 compounds, 0.66% hits | Transforming acidic coiled-coil-containing protein 3 (Homo sapiens), Q9Y6A5;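 active = mean inhibition of replicates at least 50% and at least half of replicates each reaching 50%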;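 also: 0% = complete ARNT plus TACC3 wells and 100% = ARNT alone without TACC3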
An asterisk follows results filed as active; . = no result shown; [ ] = dose if it differs, or a comment. The list is not random: actives were taken first. Their share in the collection is about 2.1%.

SMILES	miR-122 sensor	SR-BI HDL uptake	SR-BI DiI-HDL act	CAL PDZ FP-1	CAL PDZ FP-2	ARNT-TACC3 inh
Cc1noc(C)c1S(=O)(=O)N(C)C[C@H]1Oc2ccc(NC(=O)Nc3ccccc3)cc2CC(=O)N([C@H](C)CO)C[C@@H]1C	-6[16.7 µM]	.	.	.	.	.
c1ccc(-c2c(-c3ccccc3)n(Cc3ccco3)c3ncnc(NCCCn4ccnc4)c23)cc1	-1	0	0	-1	-3	16
Cc1nn(Cc2ccccc2)c(Cl)c1C(=O)NCc1ccco1	1	33	-33	-1	59*	-1
N#C/C(=C(/O)c1ccc(C(=O)c2ccccc2)cc1)c1nc2ccccc2[nH]1	-4	-243	243*	0	0	-10
Cc1ccccc1NC(=O)c1cccc(S(=O)(=O)N2CCCCC2)c1	6	.	.	-4	-5	10
C/C(=N\NC(=O)c1ccc(CN2CCc3ccccc3C2)cc1)c1ccccc1O	-4	109*	-109	-1	3	-4
Cc1ccc(N=Nc2ccc(O)c(/C=N\NC(=O)c3ccc(N)cc3)c2)cc1C	-9	115*	-115	-3	0	-3
CO[C@@H]1CN(C)C(=O)c2cc(NC(=O)C3CCC3)ccc2OC[C@@H](C)N(Cc2ccncc2)C[C@@H]1C	-10[16.7 µM]	.	.	.	.	-4
Cc1ccc(S(=O)(=O)Nc2cccc3c2O[C@H](CN(C)C(=O)NC2CCCCC2)[C@@H](C)CN([C@@H](C)CO)C3=O)cc1	14[16.7 µM]	.	.	.	.	-1
Cn1c(=O)[nH]c(=O)c2c1nc(N1CCN(c3ccccc3)CC1)n2CCSc1ncccn1	-6	-71	71*	0	0	-2
O=C(Nc1nc(-c2ccccc2)c(-c2ccccc2)o1)c1ccc(F)cc1	7	24	-24	-1	0	46*
Oc1ccc(CNc2ccc(F)cc2)c2cccnc12	1	5	-5	0	3	.
Cn1cc(C(=O)N/N=C/c2c(O)ccc3ccccc23)ccc1=O	.	102*	-102	0	.	9
CNc1nc(N/N=C/c2cc3c(cc2[N+](=O)[O-])OCO3)nc(Nc2ccccc2)n1	.	87*	-87	-4	1	-3
Cc1cc(C(=O)Nc2cccc3c2O[C@@H](CN(C)Cc2ccc(-c4ccccc4)cc2)[C@H](C)CN([C@H](C)CO)C3=O)n(C)n1	-11[16.7 µM]	.	.	.	.	-13
O=C(NNC(=O)c1ccccc1O)c1ccc(NS(=O)(=O)c2ccc(F)cc2)cc1	8	87*	-87	-3	8	13
Cn1c(=O)[nH]c(=O)c2c1nc(Br)n2Cc1cccc(Br)c1	44	-1	1	5	-3	4
O=C(Nc1ccc(Cl)c(S(=O)(=O)N2CCOCC2)c1)c1ccc2c(c1)OCO2	8	59	-59	-3	.	15
CC(C)OCCCN1C(=O)c2[nH]nc(-c3ccccc3O)c2C1c1cccc(Cl)c1 (stereo not drawn)	7	72*	-72	-2	3	-23
O=C(C[C@@H]1C[C@H]2c3cc(NC(=O)C4CCC4)ccc3O[C@H]2[C@@H](CO)O1)NCC1CC1	0[16.7 µM]	.	.	.	.	3
O=C(C[C@H]1CC[C@@H]2[C@H](COC[C@H](O)CN2C(=O)Nc2ccccc2)O1)NC1Cc2ccccc2C1	-6[16.7 µM]	.	.	.	.	17
Cc1ccc(NS(=O)(=O)c2cccc(C(=O)N(C)Cc3cccs3)c2)cc1	100*	-13	13	-3	-3	0
CCOc1ccc(NC(=O)Cn2nnc(C(=O)NCCc3ccc(OC)c(OC)c3)c2N)cc1	-11	74*	-74	-2	-6	-4
CCCNC(=S)N1CCN(c2nc(C)nc3sc4c(c23)CCCC4)CC1	-2	73*	-73	-1	3	-10
O=C(Nc1ccc(Cl)c(Cl)c1)N[C@@H]1CC[C@@H](CCn2cc(C3CC3)nn2)O[C@@H]1CO	.	.	.	.	.	5

Screening results: PubChem, Broad Institute
